The source made the active and inactive calls. The rule behind the calls is not given here.
Columns and labels:
K562 [1] = assay: Induction of apoptosis in human K562 cells assessed as necrotic cells at 30 nM after 48 hrs by Annexin V-FITC/propidium iodide staining-based flow cytometric analysis (reference value: 0.1%); type: functional
HUVEC = assay: Cytotoxicity against HUVEC after 48 hrs by MTT assay; type: cell-based; conditions: Homo sapiens
K562 [2] = assay: Induction of apoptosis in human K562 cells assessed as late apoptotic cells at 300 nM after 24 hrs by Annexin V-FITC/propidium iodide staining-based flow cytometric analysis (reference value: 2.1%); type: functional
K562 [3] = assay: Induction of apoptosis in human K562 cells assessed as viable cells at 300 nM after 6 hrs by Annexin V-FITC/propidium iodide staining-based flow cytometric analysis (reference value: 95.6%); type: functional; conditions: K562, 6 h, read-out: Activity
K562 [4] = assay: Induction of apoptosis in human K562 cells assessed as early apoptotic cells at 300 nM after 24 hrs by Annexin V-FITC/propidium iodide staining-based flow cytometric analysis (reference value: 2.2%); type: functional
K562 [5] = assay: Induction of apoptosis in human K562 cells assessed as necrotic cells at 300 nM after 12 hrs by Annexin V-FITC/propidium iodide staining-based flow cytometric analysis (reference value: 0%); type: functional
K562 [6] = assay: Induction of apoptosis in human K562 cells assessed as necrotic cells at 30 nM after 6 hrs by Annexin V-FITC/propidium iodide staining-based flow cytometric analysis (reference value: 0.1%); type: functional
K562 [7] = assay: Induction of apoptosis in human K562 cells assessed as early apoptotic cells at 300 nM after 48 hrs by Annexin V-FITC/propidium iodide staining-based flow cytometric analysis (reference value: 2.2%); type: functional
K562 [8] = assay: Induction of apoptosis in human K562 cells assessed as early apoptotic cells at 30 nM after 48 hrs by Annexin V-FITC/propidium iodide staining-based flow cytometric analysis (reference value: 1.9%); type: functional
K562 [9] = assay: Induction of apoptosis in human K562 cells assessed as necrotic cells at 30 nM after 24 hrs by Annexin V-FITC/propidium iodide staining-based flow cytometric analysis (reference value: 0.1%); type: functional
K562 [10] = assay: Induction of apoptosis in human K562 cells assessed as late apoptotic cells at 300 nM after 6 hrs by Annexin V-FITC/propidium iodide staining-based flow cytometric analysis (reference value: 2.1%); type: functional
K562 [11] = assay: Induction of apoptosis in human K562 cells assessed as late apoptotic cells at 300 nM after 48 hrs by Annexin V-FITC/propidium iodide staining-based flow cytometric analysis (reference value: 2.1%); type: functional
HepG2 = assay: Anti-migratory activity against human HepG2 cells at 30 nM after 48 hrs by wound-healing assay relative to control; type: functional
In short: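 HepG2 cells seeded at 2 × 10^5 cells/well in DMEM and grown 24 h. Monolayer scratched with a 10 μl pipette tip, then PBS-washed three times. Treated with DMSO or compound (10, 30, 100 nM) at 37 °C, 5% CO2, imaged by microscopy at 0–48 h. Migration distance measured; inhibition ratio calculated against DMSO control.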

K562 [12] = assay: Induction of morphological changes in human K562 cells assessed as cell shrinkage at 30 nM after 24 hrs; type: functional, cell-based
In short: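 K562 cells kept in RPMI-1640 with 10% FBS, 2.05 mM glutamine and penicillin/streptomycin at 37 °C, 5% CO2. Exposed to 30 nM drug alongside DMSO-treated controls. Cell morphology examined by microscopy.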

## COc1ccc(CN2C(=O)C(=O)c3cc(-c4ccc(OC)cc4)ccc32)cc1
K562 [1]
  Activity: 1%
HUVEC
  IC50: 920 nM
K562 [2]
  Activity: 4.7%
K562 [3]
  viability at 0.3 µM: 93.6%
K562 [4]
  Activity: 12.4%
K562 [5]
  Activity: 0.4%
K562 [6]
  Activity: 0.1%
K562 [7]
  Activity: 85.2%
K562 [8]
  Activity: 22.3%
K562 [9]
  Activity: 0.4%
K562 [10]
  Activity: 3.8%
K562 [11]
  Activity: 10%
HepG2
  Activity: 26.9%
K562 [12]
  Activity: Active
